Results reported in ChEMBL document CHEMBL4354800, “Amphiphilic nebramine-based hybrids Rescue legacy antibiotics from intrinsic resistance in multidrug-resistant Gram-negative bacilli” (Eur J Med Chem, 2019).

How the values were obtained:
Assay type in all cases: functional
Escherichia coli [1] = experiment: Potentiation of rifampicin-induced antibacterial activity against Escherichia coli 107115 assessed as fold reduction in rifampicin MIC at 4.1 uM incubated for 18 hrs by broth dilution method
Outline: (§1)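 Antibiotic MIC determined by CLSI broth microdilution (MHB, 5 × 10^5 CFU/mL, 18 h, 37 °C), once alone and once with a fixed concentration of the adjuvant. Potentiation is the ratio of the antibiotic MIC alone to its MIC in the presence of the adjuvant.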

Enterobacter cloacae [2] = experiment: Potentiation of minocycline-induced antibacterial activity against Enterobacter cloacae 117029 assessed as fold reduction in minocycline MIC at 4.1 uM incubated for 18 hrs by broth dilution method; outline: as §1
Enterobacter cloacae [3] = experiment: Potentiation of rifampicin-induced antibacterial activity against Enterobacter cloacae 117029 assessed as fold reduction in rifampicin MIC at 4.1 uM incubated for 18 hrs by broth dilution method; outline: as §1
Klebsiella pneumoniae [4] = experiment: Potentiation of rifampicin-induced antibacterial activity against Klebsiella pneumoniae 116381 assessed as fold reduction in rifampicin MIC at 4.1 uM incubated for 18 hrs by broth dilution method; outline: as §1
Pseudomonas aeruginosa [5] = experiment: Antimicrobial activity against XDR Pseudomonas aeruginosa PA264 infected in Galleria mellonella larvae assessed as survival rate at 100 mg/kg administered 2 hrs post-inoculation measured after 18 hrs relative to control
Outline: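 G. mellonella larvae were injected with ~5 CFU of P. aeruginosa PA264 (10 µL of 5 × 10^2 CFU/mL in PBS) and held 2 h at 37 °C. A single 10 µL injection followed: monotherapy or rifampicin + compound (25+25, 50+50 or 75+75 mg/kg), with PBS as control. Larvae kept at 37 °C were scored every 6 h to 24 h; dead = no response to touch. n = 30 (two runs of 15); Kaplan-Meier.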

Klebsiella pneumoniae [6] = experiment: Potentiation of rifampicin-induced antibacterial activity against Klebsiella pneumoniae 113250 assessed as fold reduction in rifampicin MIC at 4.1 uM incubated for 18 hrs by broth dilution method; outline: as §1
Acinetobacter baumannii [7] = experiment: Potentiation of rifampicin-induced antibacterial activity against multidrug-resistant Acinetobacter baumannii AB110193 assessed as fold reduction in rifampicin MIC at 4.1 uM incubated for 18 hrs by broth dilution method
Outline: (§2)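 CLSI broth microdilution. Overnight cultures were set to 0.5 McFarland in saline, diluted 1:50 in Mueller-Hinton broth to a final 5 × 10^5 CFU/mL, and incubated 18 h at 37 °C against 2-fold antibiotic dilutions. A fixed adjuvant level was present throughout. MIC = lowest concentration with no visible turbidity, confirmed at 590 nm. Potentiation = fold drop in antibiotic MIC versus antibiotic alone.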

Escherichia coli [8] = experiment: Synergistic antibacterial activity against Escherichia coli 94474 assessed as fractional inhibitory concentration index in presence of minocycline incubated for 18 hrs by broth dilution method
Outline: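 Checkerboard titration of the adjuvant against the antibiotic, run under the CLSI microdilution conditions (MHB, 5 × 10^5 CFU/mL, 18 h, 37 °C). Each agent's FIC is its MIC in combination divided by its MIC alone; FICI is the sum of the two FICs. FICI ≤0.5 was read as synergy, >0.5–4.0 as no interaction, and >4.0 as antagonism.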

Acinetobacter baumannii [9] = experiment: Synergistic antibacterial activity against multidrug-resistant Acinetobacter baumannii ATCC 17978 assessed as fractional inhibitory concentration index in presence of minocycline incubated for 18 hrs by broth dilution method
Acinetobacter baumannii [10] = experiment: Potentiation of minocycline-induced antibacterial activity against […] Acinetobacter baumannii ATCC 17978 assessed as fold reduction in minocycline MIC at 4.1 uM incubated for 18 hrs by broth dilution method; outline: as §2
Pseudomonas aeruginosa [11] = experiment: Potentiation of rifampicin-induced antibacterial activity against MDR/XDR Pseudomonas aeruginosa isolate 101243 devoid of GyrA T83I mutant assessed as fold reduction in rifampicin MIC at 7.5 uM incubated for 18 hrs by broth microdilution method; outline: as §2
Pseudomonas aeruginosa [12] = experiment: Potentiation of minocycline-induced antimicrobial activity against MDR/XDR Pseudomonas aeruginosa isolate PA259-96918 harboring GyrA Thr83Ile mutant assessed as minocycline MIC80 incubated for 18 hrs by broth microdilution method (reference value: 32 microg/ml); settings: isolate PA259-96918, 18 h
Pseudomonas aeruginosa [13] = experiment: Potentiation of ciprofloxacin-induced antibacterial activity against MDR/XDR Pseudomonas aeruginosa isolate PA259-96918 harboring GyrA T83I mutant assessed as fold reduction in ciprofloxacin MIC at 7.5 uM incubated for 18 hrs by broth microdilution method
Pseudomonas aeruginosa [14] = experiment: Potentiation of minocycline-induced antimicrobial activity against MDR/XDR Pseudomonas aeruginosa isolate 100036 harboring GyrA Thr83Ile mutant assessed as minocycline MIC80 incubated for 18 hrs by broth microdilution method (reference value: 32 microg/ml); settings: isolate 100036, 18 h
Pseudomonas aeruginosa [15] = experiment: Potentiation of minocycline-induced antibacterial activity against MDR/XDR Pseudomonas aeruginosa isolate 101885 harboring GyrA T83I mutant assessed as fold reduction in minocycline MIC at 7.5 uM incubated for 18 hrs by broth microdilution method
Pseudomonas aeruginosa [16] = experiment: Potentiation of rifampicin-induced antimicrobial activity against MDR/XDR Pseudomonas aeruginosa isolate 101243 devoid of GyrA Thr83Ile mutant assessed as rifampicin MIC50 incubated for 18 hrs by broth microdilution method (reference value: 8 microg/ml); settings: isolate 101243, 18 h
Acinetobacter baumannii [17] = experiment: Potentiation of rifampicin-induced antibacterial activity against multidrug-resistant Acinetobacter baumannii AB027 assessed as fold reduction in rifampicin MIC at 7.5 uM incubated for 18 hrs by broth dilution method; outline: as §2
Pseudomonas aeruginosa [18] = experiment: Potentiation of moxifloxacin-induced antibacterial activity against MDR/XDR Pseudomonas aeruginosa isolate 101885 harboring GyrA T83I mutant assessed as fold reduction in moxifloxacin MIC at 7.5 uM incubated for 18 hrs by broth microdilution method; outline: as §2
Pseudomonas aeruginosa [19] = experiment: Potentiation of rifampicin-induced antimicrobial activity against MDR/XDR Pseudomonas aeruginosa isolate PA262-101856 harboring GyrA Thr83Ile mutant assessed as rifampicin MIC80 incubated for 18 hrs by broth microdilution method (reference value: 16 microg/ml); settings: isolate PA262-101856, 18 h
Pseudomonas aeruginosa [20] = experiment: Potentiation of moxifloxacin-induced antibacterial activity against MDR/XDR Pseudomonas aeruginosa isolate PA260-97103 harboring GyrA T83I mutant assessed as fold reduction in moxifloxacin MIC at 7.5 uM incubated for 18 hrs by broth microdilution method; outline: as §2
Acinetobacter baumannii [21] = experiment: Potentiation of rifampicin-induced antibacterial activity against multidrug-resistant Acinetobacter baumannii AB030 assessed as fold reduction in rifampicin MIC at 7.5 uM incubated for 18 hrs by broth dilution method; outline: as §2
Pseudomonas aeruginosa [22] = experiment: Potentiation of ciprofloxacin-induced antibacterial activity against MDR/XDR Pseudomonas aeruginosa isolate 100036 harboring GyrA T83I mutant assessed as fold reduction in ciprofloxacin MIC at 7.5 uM incubated for 18 hrs by broth microdilution method
Pseudomonas aeruginosa [23] = experiment: Potentiation of rifampicin-induced antimicrobial activity against MDR/XDR Pseudomonas aeruginosa isolate PA259-96918 harboring GyrA Thr83Ile mutant assessed as rifampicin MIC80 incubated for 18 hrs by broth microdilution method (reference value: 16 microg/ml); settings: isolate PA259-96918, 18 h

SMILES: Cl.Cl.Cl.Cl.Cl.NC[C@H]1O[C@H](O[C@H]2[C@H](OCCCCCCCCCCCCN3CCN(c4cc5c(cc4F)c(=O)c(C(=O)O)cn5C4CC4)CC3)[C@@H](O)[C@H](N)C[C@@H]2N)[C@H](N)C[C@@H]1O
- fold change (FC) (Escherichia coli [1]): >=256
- fold change (FC) (Enterobacter cloacae [2]): 16
- fold change (FC) (Enterobacter cloacae [3]): >=256
- fold change (FC) (Klebsiella pneumoniae [4]): >=128
- survival at 100 mg/kg (Pseudomonas aeruginosa [5]): 0%
- fold change (FC) (Klebsiella pneumoniae [6]): 128
- fold change (FC) (Acinetobacter baumannii [7]): 64
- fractional inhibitory concentration index (FICI) (Escherichia coli [8]): 0.063 - 0.078
- fractional inhibitory concentration index (FICI) (Acinetobacter baumannii [9]): 0.52
- fold change (FC) (Acinetobacter baumannii [10]): 2

SMILES: COc1c(N2C[C@@H]3CCCN(CCCCCCCCCCCCO[C@@H]4[C@@H](O)[C@H](N)C[C@H](N)[C@H]4O[C@H]4O[C@H](CN)[C@@H](O)C[C@H]4N)[C@@H]3C2)c(F)cc2c(=O)c(C(=O)O)cn(C3CC3)c12.Cl.Cl.Cl.Cl.Cl
- fold change (FC) (Pseudomonas aeruginosa [11]): 32
- MIC80 (Pseudomonas aeruginosa [12]): 1 µg/mL
- fold change (FC) (Pseudomonas aeruginosa [13]): 4
- MIC80 (Pseudomonas aeruginosa [14]): 1 µg/mL
- fold change (FC) (Pseudomonas aeruginosa [15]): 16
- MIC50 (Pseudomonas aeruginosa [16]): 0.06 µg/mL
- fold change (FC) (Acinetobacter baumannii [17]): 32
- fold change (FC) (Pseudomonas aeruginosa [18]): 4
- MIC80 (Pseudomonas aeruginosa [19]): 0.13 µg/mL
- fold change (FC) (Pseudomonas aeruginosa [20]): 64
- fold change (FC) (Acinetobacter baumannii [21]): 32
- fold change (FC) (Pseudomonas aeruginosa [22]): 2
- MIC80 (Pseudomonas aeruginosa [23]): 0.13 µg/mL
